Bioassay records as filed in PubChem BioAssay.
Compounds with a hit are over-represented: about 3.5% of the library has one in this group of screens.
MrgX1 allo act = allosterically activates human MrgX1 receptor signaling; B-score at 10 µM; MrgX1-HEK293, Fluo-4 calcium flux, FDSS; stronger effect = higher value; 0.63% of 310,000 active; Q96LB2;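 active = plate-corrected calcium response at least 3 library SD above typical, normal starting fluorescence, not activating the receptor alone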;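 also: compound read alongside a low EC10 to EC30 dose of BAM8-22 agonist; peak minus trough fluorescence over baseline measured at the second addition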
Target sequence (Q96LB2 whole entry, looked up): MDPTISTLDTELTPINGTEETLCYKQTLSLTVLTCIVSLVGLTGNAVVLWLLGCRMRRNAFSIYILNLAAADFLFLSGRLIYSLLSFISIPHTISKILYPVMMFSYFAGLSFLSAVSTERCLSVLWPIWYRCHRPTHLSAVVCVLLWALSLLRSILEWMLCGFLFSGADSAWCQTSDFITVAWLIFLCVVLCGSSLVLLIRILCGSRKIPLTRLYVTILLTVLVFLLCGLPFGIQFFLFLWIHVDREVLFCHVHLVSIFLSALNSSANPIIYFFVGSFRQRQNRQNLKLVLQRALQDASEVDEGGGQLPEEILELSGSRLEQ
MrgX1 agonist = agonists of human MrgX1 receptor; MrgX1-HEK293 cells, Fluo-4 calcium fluorescence, agonist mode; stronger effect = higher value; 0.44% of 310,000 active; B-score at 10 µM; AID 588627; Q96LB2;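 active = calcium response B-score plate-corrected fluorescence ratio at least 3 library SD, with starting fluorescence B-score inside 5 SD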
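Material – MrgX1-expressing HEK293 cells · Input – 15,000 cells seeded per well · Dosing – compound as first of three additions · Times – overnight seeding, then 1 h dark dye loading · Measured by – kinetic Fluo-4 NW fluorescence of intracellular calcium · Read-out – B-scored fluorescence response ratio · Benchmarks – positive and negative control wells on each plate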
RGS4 pot = potentiators or activators of RGS4; HEK293 M3R/inducible RGS4, carbachol calcium flux Fluo4; stronger effect = lower value; B-score at 10 µM; 0.92% of 310,000 active;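 active = B-score of the integrated calcium signal more than 4 SD below the library mean, with starting fluorescence not abnormally high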;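 also: negative B-score means reduced calcium response which marks RGS4 activation or potentiation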
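Material: M3R-expressing HEK293 line, RGS4 induced by doxycycline | Schedule: Overnight RGS4 induction, 30 min dye load 37 °C, 20 min compound RT | Measured by: Fluo4 fluorescence kinetic imaging of calcium | Read-out: Integrated calcium ratio converted to B score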
RGS4 block = human RGS4 inhibition. HEK293 M3R/RGS4 inducible, Fluo-4 calcium flux; stronger effect = higher value; triggered by carbachol at its EC20. B-score at 10 µM. 0.45% of 310,000 active. AID 463165;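 active = B-score, a plate-corrected calcium signal, over three deviations above library mean, with baseline fluorescence within five deviations of library mean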;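 also: RGS4 expression induced by doxycycline in cells with stable M3 receptor; B-score is computed from the integrated fluorescence ratio over baseline after carbachol; higher B-score means a larger calcium signal and so more RGS4 inhibition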
Target sequence (P49798 whole entry, looked up): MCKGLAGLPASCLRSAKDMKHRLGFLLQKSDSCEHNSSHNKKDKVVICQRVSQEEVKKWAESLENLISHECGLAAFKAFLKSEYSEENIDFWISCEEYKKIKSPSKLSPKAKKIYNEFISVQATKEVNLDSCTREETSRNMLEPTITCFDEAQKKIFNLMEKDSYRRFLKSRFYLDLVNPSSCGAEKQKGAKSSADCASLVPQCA
MrgX1 antagonist = human MrgX1 receptor antagonism, primary screen | 1.3% of 310,000 active | B-score at 10 µM | Q96LB2 | AID 588676 | MRGX1-HEK293 calcium flux, Fluo-4, BAM8-22 antagonism; stronger effect = lower value;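 active = calcium-response B-score plate-corrected more than 3 library SD below zero, starting fluorescence within 5 deviations, no agonist response on first addition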;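 also: peak minus trough fluorescence over baseline after final BAM8-22 challenge near maximal dose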
MrgX1 antag conf = confirmation of human MrgX1 receptor antagonists; MrgX1-HEK293, BAM8-22 calcium flux, Fluo-4; stronger effect = lower value; AID 602420; remaining BAM8-22 calcium response % of control (stronger effect = lower value), % at 10 µM; shares compounds with MrgX1 antagonist; 19% of 2,300 active;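 active = remaining agonist calcium response no higher than 100% minus 3 SD of agonist-only control wells, with starting fluorescence near control levels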;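 also: agonist BAM8-22 given at a near maximal EC90 to ECmax level; peak minus minimum fluorescence divided by baseline after agonist addition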
HEK293 Ca flux = activity in parental HEK293 cells lacking MrgX1. shares compounds with MrgX1 antagonist. Fluo-4 calcium fluorescence, FDSS. fluorescence ratio F(max-min)/F0 at 10 µM. 2% of 4,000 active. AID 624111;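 active = duplicate-averaged calcium fluorescence ratio at least three times the standard deviation of buffer wells, a nonspecific response in parental cells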
HEK293 Ca counter = MrgX1 allosteric activator counter-screen hit in parental HEK293 cells | shares compounds with MrgX1 antagonist | parental HEK293 calcium flux, Fluo-4 fluorescence ratio; stronger effect = higher value | fluorescence ratio F(max-min)/F0 at 10 µM | 0.4% of 4,000 active;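 active = calcium fluorescence ratio, averaged over duplicates, at least 3 SD of the buffer-well ratio, meaning a nonspecific response in receptor-free cells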;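 also: untransfected parental HEK293 lacking MrgX1 used as counterscreen for MrgX1 allosteric activators; fluorescence change taken during the second addition on a kinetic imager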
HEK293 Ca cntr2 = MrgX1 activator counter-screen hit in parental HEK293 cells | shares compounds with MrgX1 antagonist | Fluo-4 calcium fluorescence (FDSS); stronger effect = higher value | fluorescence ratio F(max-min)/F0 at 10 µM | 8.7% of 4,000 active;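 active = calcium fluorescence ratio at least three times the spread of buffer wells, meaning a non-specific response in parental cells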
Numbers without * were called inactive; i = inactive; / = not tested or not shown.

SMILES	MrgX1 allo act	MrgX1 agonist	RGS4 pot	RGS4 block	MrgX1 antagonist	MrgX1 antag conf	HEK293 Ca flux	HEK293 Ca counter	HEK293 Ca cntr2
O=C(NCCc1ccccc1)C(=O)NCC1OCCN1S(=O)(=O)c1cc(F)ccc1F (stereo not given)	i	i	i	i	i	/	/	/	/
Fc1ccc(CN2CCSCC2)cc1F	i	i	i	i	-4.5*	i	i	i	i
CCN1C(N(C)C)=NC[C@@H]1Cc1ccccc1	i	i	/	/	i	/	/	/	/
Cc1cc(C(=O)NC(C)c2ccc3c(c2)OCO3)cs1 (stereo not given)	i	i	i	i	-4.6*	i	i	i	i
COc1cc2c(cc1OC)C(C)N(C(=O)c1cc(C)on1)CC2 (stereo not given)	i	i	i	i	-6.3*	85%*	i	i	i
O=C(c1nc2nc(-c3ccccc3)cc(C(F)(F)F)n2n1)N1CCOCC1	i	i	i	i	-5.5*	85%*	i	i	i
CC1CCCCC1NC(=O)c1cccc(S(=O)(=O)N2CCN(Cc3ccccc3)CC2)c1 (stereo not given)	i	i	i	i	-6.1*	i	i	i	i
CCN(CC)c1ccc(C(=O)O)cc1	i	i	i	i	-5.7*	i	i	i	i
O=C(COC(=O)c1cnccn1)NCCc1ccc(Cl)cc1Cl	i	i	i	i	-5.9*	i	i	i	i
CCC(=O)Nc1ccccc1C(=O)OCC(=O)c1ccc2ccccc2c1	i	i	i	i	-6.3*	i	i	i	i
CCOC(=O)C1CCN(c2ncnc3c2cnn3-c2ccccc2)CC1	i	i	i	i	-5*	i	i	i	i
CC(=O)c1sc2nc(-c3cccs3)ccc2c1N	i	i	i	i	i	/	/	/	/
Cc1ccc2oc(C(=O)Nc3nonc3C)c(C)c2c1	i	i	i	i	i	/	/	/	/
O=C(c1ccco1)N(CC1CCCO1)c1nc(-c2ccccc2)cs1 (stereo not given)	i	i	i	i	i	/	/	/	/
CCN(CC(=O)Nc1c(F)cccc1F)C(=O)C1CCN(c2ncnc3sc(C)c(C)c23)CC1	i	i	i	i	-8.2*	i	i	i	i
COc1ccc(CCN2C(=S)N(c3ccccc3)C(=O)C2CC(=O)O)cc1OC (stereo not given)	i	i	i	i	i	/	/	/	/
Cc1ccccc1-c1nc2ccc(Cl)cc2c(=O)n1O	i	i	i	i	i	/	/	/	/
COc1ccccc1-c1nnc(SCc2nc3ccccc3s2)n1C	i	i	i	i	-5.8*	i	i	i	i
CC1=C(C)CS(=O)N(S(=O)(=O)c2ccccc2)C1 (stereo not given)	i	i	i	i	i	/	/	/	/
CN1CCN(C2=Nc3c(Cl)cc(Cl)c4cccc2c34)CC1	i	i	i	i	-5.8*	i	i	i	49*
Cc1ccc2[nH]c3c(N4CCN(Cc5ccccc5)CC4)ncnc3c2c1	i	i	i	i	-6.2*	65%*	i	i	i
O=C(c1ccc(Cl)cc1[N+](=O)[O-])N(Cc1ccccc1)Cc1ccccc1	i	i	i	i	i	/	/	/	/
O=C1CCCN1CCCNC(=S)Nc1ccccc1	i	i	i	i	i	/	/	/	/
O=C(NNC(=O)c1ccccc1[N+](=O)[O-])c1csc(N2CCOCC2)n1	i	i	i	i	i	/	/	/	/
CCn1c(=O)c(=O)[nH]c2c(=O)oc3ccc(S(=O)(=O)Nc4ccccc4)cc3c21	i	i	i	i	i	/	/	/	/
SMILES	MrgX1 allo act	MrgX1 agonist	RGS4 pot	RGS4 block	MrgX1 antagonist	MrgX1 antag conf	HEK293 Ca flux	HEK293 Ca counter	HEK293 Ca cntr2
Fc1ccc(NC(=S)Nc2cccnc2)cc1Cl	i	i	i	i	-5.6*	i	i	i	i
COc1cccc(CNc2nc(SC)ncc2CO)c1	i	i	i	i	-4.8*	80%*	i	i	i
O=C(CSc1ccccc1)Nc1nnc(C2CC2)s1	i	i	i	i	i	/	/	/	/
CC(C)NC(=O)CCCc1c[nH]c2ccccc12	i	i	i	i	i	/	/	/	/
Cc1ccccc1OCC(=O)NS(=O)(=O)c1ccc(Cl)cc1	i	i	i	i	-9.2*	83%*	i	i	i
Cc1ccc(-n2ncc3c(N4CCC(C(N)=O)CC4)ncnc32)c(C)c1	i	i	i	i	-10*	i	i	i	i
O=C(NC1CCN(Cc2ccccc2)CC1)c1ccccc1OCc1ccccc1	i	i	i	i	i	/	/	/	/
Cn1nc(C(=O)Nc2cccc(Cl)c2)cc1C(=O)Nc1cccc(Cl)c1	i	i	i	i	-4.8*	i	i	i	i
CCCCCCCCCCOC(=O)Cn1c(COc2ccccc2C)[n+](C)c2ccccc21	i	i	-7.4*	i	-12*	i	i	i	i
O=C(O)Cn1nc(-c2ccccc2)cc1-c1ccccc1	i	i	i	i	-5.6*	i	i	i	i
Cc1ccc(N(CC(=O)N2CCN(C3CCCCC3)CC2)S(=O)(=O)c2cccnc2)cc1	i	i	/	/	-8.8*	i	i	i	i
